Measured values from different studies.
Each line is one published result; the experiments were not run side by side.
Target: Serine/threonine-protein kinase LATS2 (LATS2, Homo sapiens, UniProt Q9NRM7)
Sequence (Q9NRM7 1-1088, as in one of the studies): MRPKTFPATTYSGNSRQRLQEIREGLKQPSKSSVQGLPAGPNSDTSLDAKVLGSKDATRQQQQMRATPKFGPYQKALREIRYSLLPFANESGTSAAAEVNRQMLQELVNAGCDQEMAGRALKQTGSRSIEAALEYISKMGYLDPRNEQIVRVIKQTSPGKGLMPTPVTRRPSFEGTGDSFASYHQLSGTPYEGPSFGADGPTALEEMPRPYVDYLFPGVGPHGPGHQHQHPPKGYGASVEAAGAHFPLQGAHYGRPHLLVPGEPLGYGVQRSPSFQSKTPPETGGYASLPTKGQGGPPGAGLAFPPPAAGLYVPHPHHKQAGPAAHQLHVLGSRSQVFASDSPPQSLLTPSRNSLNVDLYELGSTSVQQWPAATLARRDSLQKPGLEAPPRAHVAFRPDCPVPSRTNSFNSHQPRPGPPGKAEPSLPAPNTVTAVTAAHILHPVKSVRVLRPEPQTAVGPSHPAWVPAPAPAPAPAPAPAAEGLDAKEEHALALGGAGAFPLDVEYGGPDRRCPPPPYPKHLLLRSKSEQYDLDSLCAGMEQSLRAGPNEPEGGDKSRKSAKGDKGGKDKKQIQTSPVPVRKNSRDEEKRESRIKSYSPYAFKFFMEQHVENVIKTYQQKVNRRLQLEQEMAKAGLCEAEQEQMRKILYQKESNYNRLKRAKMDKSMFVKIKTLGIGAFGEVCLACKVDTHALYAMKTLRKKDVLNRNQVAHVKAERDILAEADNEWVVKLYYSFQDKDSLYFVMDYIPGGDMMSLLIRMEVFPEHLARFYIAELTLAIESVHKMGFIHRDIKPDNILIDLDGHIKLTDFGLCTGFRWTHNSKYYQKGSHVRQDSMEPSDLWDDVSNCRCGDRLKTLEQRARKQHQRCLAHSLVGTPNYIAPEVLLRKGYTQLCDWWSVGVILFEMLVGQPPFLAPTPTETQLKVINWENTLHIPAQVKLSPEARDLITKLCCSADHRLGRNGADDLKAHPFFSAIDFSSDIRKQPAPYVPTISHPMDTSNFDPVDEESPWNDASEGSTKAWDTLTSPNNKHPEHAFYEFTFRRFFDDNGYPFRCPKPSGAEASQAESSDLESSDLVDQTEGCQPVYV

| SMILES | observed | mode | method | cell line | concentration | endpoint | result |
| --- | --- | --- | --- | --- | --- | --- | --- |
| CC(C)(O)[C@H]1CC[C@H](Nc2ccc3ncc(-c4cccc(C(F)(F)F)c4)n3n2)CC1 | enzyme activity | inhibitor | – | – | 1 µM | remaining activity | 61.4% |
| Nc1ncnc2occ(-c3ccc(NC(=O)Nc4cc(C(F)(F)F)ccc4F)cc3)c12 | cell-free assay | inhibitor | – | – | 20 µM | remaining signal | 3.7% |
| Cn1cncc1C1=CN(c2ncnc3[nH]cnc23)CCS1 | enzyme activity | inhibitor | radiometric | – | 50 nM | inhibition | 34.2% |
| COc1ccc2c(c1)O[C@H](c1ccc(OC)c(OC)c1)C[C@@H]2NC(=O)C1(c2ccc3c(c2)OC(F)(F)O3)CC1 | cell-free assay | – | competition with immobilised ligand | – | 1 µM | remaining binding | 89% |
| CCN1CCN(Cc2ccc(NC(=O)c3ccc(C)c(/C=C/c4cnc5[nH]ccc5c4OC)c3)cc2C(F)(F)F)CC1 | target engagement in cells | inhibitor | chemoproteomics | A-375 | 5 µM | inhibition | -21.8% |
| O=C(Nc1cnn(-c2csc(C(=O)NC3COC3)c2)c1)Nc1c(F)cccc1Cl | enzyme activity | inhibitor | – | – | 5 µM | remaining activity | 104% |
| Cc1ccc(C(=O)Nc2ccc(CN3CCN(C)CC3)c(C(F)(F)F)c2)cc1C#Cc1cnc2cccnn12 | enzyme activity | inhibitor | – | – | 23.5 nM | remaining activity | 95% |
| Cn1cnc(Br)c1C1=CN(c2ncnc3[nH]cnc23)CCS1 | enzyme activity | inhibitor | radiometric | – | 50 nM | inhibition | 29.1% |
| Cc1cnn2ncc(-c3ccnc(N(C)C)n3)c2c1 | binding | – | – | – | 1 µM | remaining binding | 84% |
| O=C(NCc1ncc(C(F)(F)F)cc1Cl)c1ccc2c(c1)C1(CCS(=O)(=O)CC1)[C@H](C1CC1)N2S(=O)(=O)c1ccc(F)cc1 | cell-free assay | – | competition with immobilised ligand | – | 1 µM | remaining binding | 100% |
| O=C(Nc1cnn(-c2csc(C(=O)NC3COC3)c2)c1)Nc1ccccc1Cl | enzyme activity | inhibitor | – | – | 5 µM | remaining activity | 96% |
| COc1cc(-c2cc(-c3ccc(N4CCNCC4)cc3)cnc2C)cc(OC)c1OC | enzyme activity | inhibitor | – | – | 1 µM | inhibition | 2% |
